Broadly, the Ki is the dissociation constant of the complex between target and ligand, obtained from inhibition or displacement. The low end stands for a stronger hold on the target, the high end for a looser hold on the target. A word on the inhibition: it is the percentage by which the read-out fell short of the control. The term IC50 denotes the midpoint of a concentration-inhibition curve. Higher therefore signals weaker potency in that assay.

This note sets out measurements from ChEMBL document CHEMBL4828708 (Eur J Med Chem, 2021).

Calls of active or inactive are those of the source. The calls are words filed in the database; no cut-off is given here.

One assay addresses T1, Adenosine receptor A3 (Homo sapiens, UniProt P0DMS8).
T1 sequence (P0DMS8 whole entry): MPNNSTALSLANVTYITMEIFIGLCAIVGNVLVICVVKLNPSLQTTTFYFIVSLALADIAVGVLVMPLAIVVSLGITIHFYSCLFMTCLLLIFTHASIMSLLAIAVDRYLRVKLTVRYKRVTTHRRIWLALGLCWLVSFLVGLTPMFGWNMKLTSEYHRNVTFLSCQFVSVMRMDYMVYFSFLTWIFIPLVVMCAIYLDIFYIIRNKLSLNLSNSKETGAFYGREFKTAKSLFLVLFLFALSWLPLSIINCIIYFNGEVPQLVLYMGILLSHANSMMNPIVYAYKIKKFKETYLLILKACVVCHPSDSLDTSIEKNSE
Nature of the assay: Displacement of [3H]NECA from human adenosine A3 receptor expressed in HeLa cell membrane incubated for 180 mins by microplate beta scintillation counting based radioligand inhibition assay. In kind it is cell membranes. On the technique in general: Displacement assays read how much labelled ligand stays bound in the presence of the test substance.

Another assay has as its target T2, Adenosine receptor A1 (Homo sapiens, UniProt P30542).
T2 sequence (P30542 whole entry): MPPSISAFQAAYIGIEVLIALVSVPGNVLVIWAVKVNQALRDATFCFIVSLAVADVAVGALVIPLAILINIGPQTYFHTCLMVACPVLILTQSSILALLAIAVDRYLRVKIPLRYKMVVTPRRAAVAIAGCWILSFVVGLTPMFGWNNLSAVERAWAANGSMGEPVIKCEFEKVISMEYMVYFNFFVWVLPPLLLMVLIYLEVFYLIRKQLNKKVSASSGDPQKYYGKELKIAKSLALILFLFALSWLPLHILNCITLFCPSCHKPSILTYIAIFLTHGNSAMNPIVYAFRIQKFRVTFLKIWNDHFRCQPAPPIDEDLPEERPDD
Nature of the assay: Displacement [3H]DPCPX from human adenosine A1 receptor expressed in CHO cell membrane incubated for 60 mins by microplate beta scintillation counting based radioligand inhibition assay. In kind it is cell membranes.

Assay [1] deals with T3, Adenosine receptor A3 (Homo sapiens) (UniProt P0DMS8).
T3 sequence (whole entry): T1 sequence (P0DMS8 whole entry)
Nature of the assay: Displacement of [3H]NECA from human adenosine A3 receptor expressed in HEK293 cell membrane at 10 uM incubated for 180 mins by microplate beta scintillation counting based radioligand inhibition assay relative to control.

Assay [2] concerns the target T4, Adenosine receptor A2b (Homo sapiens) (UniProt P29275).
T4 sequence (whole entry): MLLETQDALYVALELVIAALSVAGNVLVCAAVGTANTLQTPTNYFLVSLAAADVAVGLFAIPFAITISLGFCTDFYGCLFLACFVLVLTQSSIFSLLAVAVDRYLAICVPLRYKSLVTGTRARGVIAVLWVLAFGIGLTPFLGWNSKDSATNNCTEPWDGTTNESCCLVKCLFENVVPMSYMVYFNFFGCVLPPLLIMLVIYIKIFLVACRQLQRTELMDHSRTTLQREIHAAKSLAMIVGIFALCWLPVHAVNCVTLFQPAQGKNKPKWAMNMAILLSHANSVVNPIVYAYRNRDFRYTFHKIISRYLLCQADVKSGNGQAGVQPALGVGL
Nature of the assay: Displacement of [3H]DPCPX from human adenosine A2B receptor expressed in HEK cell membrane at 10 uM incubated for 30 mins by microplate beta scintillation counting based radioligand inhibition assay relative to control. As to conditions: HEK293. In kind it is cell membranes.

The next assay concerns the target T5, Adenosine receptor A2b (Homo sapiens, UniProt P29275).
T5 sequence (P29275 whole entry): T4 sequence (whole entry)
Nature of the assay: Displacement of [3H]DPCPX from human adenosine A2B receptor expressed in HEK cell membrane incubated for 30 mins by microplate beta scintillation counting based radioligand inhibition assay. Format: cell membranes.

Assay [3] concerns the target T6, Adenosine receptor A2a (Homo sapiens, UniProt P29274). Nature of the assay: Displacement of [3H]ZM241385 from human adenosine A2A receptor expressed in HeLa cells by beta scintillation counting analysis. In kind it is cell-based.
The test system of assay [4] is Blood. Nature of the assay: Inhibition of ADP-stimulated platelet aggregation in human whole blood assessed as decrease in platelet activation measured upto 15 mins by whole blood aggregometry assay. Format: functional, tissue-based. The method, boiled down:
(§1)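 Human whole blood was pre-incubated 5 min with compound dissolved in 0.1% DMSO, or with 0.1% DMSO alone. Test concentrations were 10, 30 or 50 μM. Aggregation was triggered with 6.4 μM ADP or 1 μg/mL collagen and monitored for up to 15 min on a five-channel Multiplate analyzer. Read-out was area under the aggregation curve, n = 13 donors, paired Student's t-test.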

Assay [5] has as its system Blood. Nature of the assay: Inhibition of collagen-stimulated platelet aggregation in human whole blood assessed as decrease in platelet activation measured upto 15 mins by whole blood aggregometry assay. In kind it is functional, tissue-based. The method, boiled down: as §1
The subject of assay [6] is Blood. Nature of the assay: Inhibition of thrombus in human whole blood measured after 10 mins by microscopic analysis. In kind it is functional, tissue-based. The method, boiled down:
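Citrated human blood labelled with anti-CD61-PE, given compound or 0.1% DMSO 5 min beforehand, recalcified with 1 mM CaCl2, then perfused through type I collagen-coated channels at 20 dyn/cm2 for 5 min. Fluorescent thrombus area summed per donor (thrombi >50 μm2). Paired t-test, n = 9.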

The target in assay [7] is T6, Adenosine receptor A2a. Nature of the assay: Displacement of [3H]CGS21680 from human adenosine A2A receptor expressed in HEK293 cell membrane incubated for 30 mins by microplate beta scintillation counting based radioligand inhibition assay.

T6 sequence (P29274 whole entry): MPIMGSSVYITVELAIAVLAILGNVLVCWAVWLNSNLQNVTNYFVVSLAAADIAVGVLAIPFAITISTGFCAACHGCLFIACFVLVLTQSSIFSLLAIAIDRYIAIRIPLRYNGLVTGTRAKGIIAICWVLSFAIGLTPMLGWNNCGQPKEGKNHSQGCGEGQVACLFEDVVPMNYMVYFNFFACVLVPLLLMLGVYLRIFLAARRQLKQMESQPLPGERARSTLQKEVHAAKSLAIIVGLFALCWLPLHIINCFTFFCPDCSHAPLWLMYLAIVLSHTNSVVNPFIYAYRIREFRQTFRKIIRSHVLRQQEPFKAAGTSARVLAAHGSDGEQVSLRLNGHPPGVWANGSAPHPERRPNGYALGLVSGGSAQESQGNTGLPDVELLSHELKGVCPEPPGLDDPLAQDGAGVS

Consider `Nc1nc(CCc2ccccc2)nc2c1ncn2[C@@H]1O[C@H](CO)[C@@H](O)[C@H]1O`, for which the values for the inhibition constant (Ki) at Adenosine receptor A3 and on Adenosine receptor A1 were 8610 nM and 1940 nM, respectively.

Compound `Nc1ncnc2c1nc(CCc1ccccc1)n2[C@H]1C[C@H](O)[C@@H](CO)O1` registered an inhibition in [1] of 44%.

As for `Nc1ncnc2c1ncn2[C@@H]1O[C@H](CO)[C@@H](O)[C@H]1OCOCCCc1ccccc1`, the inhibition in assay [1] is 29%.

Turning to `CCNC(=O)[C@H]1O[C@@H](n2cnc3c(NCCCCc4ccccc4)ncnc32)[C@H](O)[C@@H]1O`, the Ki on Adenosine receptor A1 is 803 nM.

Consider `OC[C@H]1O[C@@H](n2cnc3c(NCCCCc4ccccc4)ncnc32)[C@H](O)[C@@H]1O`, for which, on Adenosine receptor A1, the Ki came to 864 nM.

On to `Nc1ncnc2c1ncn2[C@H]1C[C@H](O)[C@@H](CO)O1`, for which the inhibition turned out to be 12% in assay [2] and 5% in assay [1].

For the compound `CCNC(=O)[C@H]1O[C@@H](n2cnc3c(NCCCc4ccccc4)ncnc32)[C@H](O)[C@@H]1O`, the Ki at Adenosine receptor A3 was 4.5 nM; at Adenosine receptor A2b, 1380 nM. Besides, the IC50 at Adenosine receptor A2a [3] was determined as 14.6 µM. For the same compound, the inhibition entry with Blood [4] and in the assay on Blood [5] was “Active” throughout.

With `Nc1nc(C#Cc2ccccc2)nc2c1ncn2[C@@H]1O[C@H](CO)[C@@H](O)[C@@H]1O`, the Ki on Adenosine receptor A3 came out at 1230 nM.

With `Nc1ncnc2c1nc(CCc1ccccc1)n2[C@@H]1O[C@H](CO)[C@@H](O)[C@H]1O`, the inhibition in [1] came out at 8%.

With `OC[C@H]1O[C@@H](n2cnc3c(NCCCc4ccccc4)nc(Cl)nc32)C[C@@H]1O`, the figures for the Ki at Adenosine receptor A3 and on Adenosine receptor A1 were 8770 nM and 13300 nM, respectively. In addition, the inhibition in assay [2] is 1%.

At Adenosine receptor A3, `Nc1ncnc2c1nc(C#Cc1ccccc1)n2[C@@H]1O[C@H](CO)[C@@H](O)[C@H]1O` returned a Ki of 856 nM.

Consider `OC[C@H]1O[C@@H](n2cnc3c(NCCCc4ccccc4)ncnc32)[C@H](O)[C@@H]1O`, for which the Ki is 54.6 nM at Adenosine receptor A3 and 78.8 nM at Adenosine receptor A1. Further, the inhibition result in the assay on Blood [4] and in the assay on Blood [6] was “Active” throughout.

In assay [1], `Nc1nc(CCc2ccccc2)nc2c1ncn2[C@@H]1O[C@H](CO)[C@@H](O)[C@@H]1O` registered an inhibition of 54%.

Turning to `Nc1nc(C#Cc2ccccc2)nc2c1ncn2[C@@H]1O[C@H](CO)[C@@H](O)[C@H]1O`, the Ki on Adenosine receptor A3 was determined as 42 nM; on Adenosine receptor A1, 646 nM; on Adenosine receptor A2a [7] it was 1040 nM.

Regarding `Nc1ncnc2c1nc(C#Cc1ccccc1)n2[C@H]1C[C@H](O)[C@@H](CO)O1`, the Ki is 879 nM at Adenosine receptor A3 and 1990 nM at Adenosine receptor A2a [7].
